According to ChEMBL document CHEMBL4321880 (J Med Chem, 2020):

Key:
Cytochrome P450 3A4 [1] = target: T1, Cytochrome P450 3A4 (Homo sapiens, UniProt P08684); assay: Inhibition of human recombinant CYP3A4 expressed in supersomes assessed as decrease in formation of D-luciferin at 1.89 uM using luciferin-IPA as substrate incubated for 10 mins in presence of NADPH by P450-Glo luminescence assay relative to control; type: ADME; conditions: recombinant enzyme
Summary of the method: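 P450-Glo assay with supersomes containing POR, cytochrome b5 and recombinant human CYP3A4, 0.1 pmol enzyme. Run in 100 mM KPO4 pH 7.4 with 3 μM Luciferin-IPA, started with NADPH, 10 min at 37 °C. Detection reagent added for 20 min at room temperature, then luminescence read. Final DMSO 0.1%.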

CYP3A5 = CYP3A5 (Homo sapiens, UniProt P20815); assay: Inhibition of human recombinant CYP3A5 expressed in supersomes assessed as decrease in formation of D-luciferin using luciferin-IPA as substrate incubated for 10 mins in presence of NADPH by P450-Glo luminescence assay; conditions: probe luciferin-IPA
ASPC1 [2] = assay: Cytotoxicity against doxycycline-induced CYP3A5 overexpressing wild type human AsPC1 cells assessed as cell growth; type: ADME, cell-based
Summary of the method: (§1)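 Cells seeded at 10,000/well. Dox-inducible lines were induced with 100 ng/mL doxycycline, then treated 24 h later with compound at 16 two-fold dilutions (0.0003–10 μM) plus 5 μM midazolam, in 0.66% DMSO final, for 24 h. Phase-contrast confluence imaging followed. Values were normalized to six 0.66% DMSO replicates and fitted with a three-parameter log(inhibitor) vs response curve.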

ASPC1 [3] = assay: Cytotoxicity against wild type human AsPC1 cells assessed as cell growth; type: cell-based; summary of the method: as §1
ASPC1 [4] = assay: Cytotoxicity against CRISPR/Cas9-mediated CYP3A5 knock-out and doxycycline-induced CYP3A5 overexpressing human AsPC1 cells assessed as cell growth; type: ADME, cell-based; summary of the method: as §1
Cytochrome P450 3A4 [5] = target: T1, Cytochrome P450 3A4; assay: Binding affinity to His-tagged CYP3A4 (unknown origin) expressed in Escherichia coli DH5alpha assessed as type 1 spectral shift to substrate-bound form by UV-vis spectrophotometric titration analysis; type: ADME
Summary of the method: (§2)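 Recombinant His-tagged enzyme expressed in E. coli with groESL chaperones, purified by Ni-NTA, CM-sepharose and S-200 gel filtration (Rz ≥1.3). Ligand added stepwise until heme absorbance stopped changing. Difference spectra taken against the ligand-free spectrum. Peak-minus-trough ΔAbs (388–418 nm) plotted against ligand concentration and fitted with equation 2 for Kd.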

Cytochrome P450 2C9 = Cytochrome P450 2C9 (Homo sapiens, UniProt P11712); assay: Inhibition of CYP2C9 in human liver microsomes assessed as formation of alpha-hydroxytolbutamide at 1.85 uM using tolbutamide as substrate incubated for 15 mins in presence of NADPH by LC-MS/MS analysis; type: ADME; conditions: 0.25 h
Summary of the method: (§3)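 Pooled human liver microsomes with 2 mM NADPH in 100 mM KPO4 pH 7.4, 5 mM MgCl2, 37 °C, technical triplicate, final DMSO 0.2%. Probe (substrate, level, protein, time): 1A2 tacrine 5 μM, 0.2 mg/mL, 10 min; 2B6 bupropion 100 μM, 0.25 mg/mL, 10 min; 2C8 amodiaquine 5 μM, 0.25 mg/mL, 10 min; 2C9 tolbutamide 100 μM, 0.5 mg/mL, 15 min; 2C19 mephenytoin 100 μM, 0.25 mg/mL, 60 min; 2D6 dextromethorphan 5 μM, 0.5 mg/mL, 10 min; 3A4 midazolam 2.5 μM or testosterone 50 μM, 0.25 mg/mL, 10 min. Methanol quench, metabolites measured by LC-MS/MS.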

Cytochrome P450 3A4 [6] = target: T1, Cytochrome P450 3A4; assay: Binding affinity to His-tagged CYP3A4 (unknown origin) expressed in Escherichia coli DH5alpha assessed as formation of Soret band at 386 nm with low decrease in low-spin soret maxima at 416 nm by UV-vis spectrophotometric titration analysis; type: ADME; design: dose or concentration left out as unconfirmed; summary of the method: as §2
Cytochrome P450 3A4 [7] = target: T1, Cytochrome P450 3A4; assay: Inhibition of CYP3A4 in human liver microsomes assessed as formation of 1-hydroxymidazolam at 1.85 uM using midazolam as substrate incubated for 10 mins in presence of NADPH by LC-MS/MS analysis
ASPC1 [8] = assay: Cytotoxicity against CRISPR/Cas9-mediated CYP3A5 knock-out and lentiviral pLVX-TRE3G-ZsGreen1-CYP3A4 transduced human AsPC1 cells overexpressing CYP3A4 assessed as cell growth; type: ADME, cell-based; summary of the method: as §1
ASPC1 [9] = assay: Increase in CYP3A4 expression in CRISPR/Cas9-mediated CYP3A5 knock-out and doxycycline-induced CYP3A4 overexpressing human AsPC1 cells at 1 uM after 24 hrs by Western blot analysis; type: ADME, cell-based; conditions: aspc1, 24 h
Summary of the method: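 Overexpression was induced with 100 ng/mL doxycycline. […] Blots were probed with anti-CYP3A4 K03 (also detects CYP3A5) and β-actin, with infrared dye secondaries. Bands were normalized to actin across triplicate gels, with DMSO set as 1.0.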

Cytochrome P450 2C19 = Cytochrome P450 2C19 (Homo sapiens, UniProt P33261); assay: Inhibition of CYP2C19 in human liver microsomes assessed as formation of 4-hydroxymephenytoin at 1.85 uM using mephenytoin as substrate incubated for 60 mins in presence of NADPH by LC-MS/MS analysis; type: ADME; conditions: 1 h; summary of the method: as §3
ASPC1 [10] = assay: Cytotoxicity against CRISPR/Cas9-mediated CYP3A5 knock-out and lentiviral pLVX-TRE3G-ZsGreen1-CYP3A5 transduced human AsPC1 cells overexpressing CYP3A5 assessed as cell growth; type: ADME, cell-based; summary of the method: as §1
ASPC1 [11] = assay: Cytotoxicity against lentiviral pLVX-TRE3G-ZsGreen1-CYP3A5 transduced wild type human AsPC1 cells overexpressing CYP3A5 assessed as cell growth; type: ADME, cell-based; summary of the method: as §1

T1 sequence (P08684 whole entry): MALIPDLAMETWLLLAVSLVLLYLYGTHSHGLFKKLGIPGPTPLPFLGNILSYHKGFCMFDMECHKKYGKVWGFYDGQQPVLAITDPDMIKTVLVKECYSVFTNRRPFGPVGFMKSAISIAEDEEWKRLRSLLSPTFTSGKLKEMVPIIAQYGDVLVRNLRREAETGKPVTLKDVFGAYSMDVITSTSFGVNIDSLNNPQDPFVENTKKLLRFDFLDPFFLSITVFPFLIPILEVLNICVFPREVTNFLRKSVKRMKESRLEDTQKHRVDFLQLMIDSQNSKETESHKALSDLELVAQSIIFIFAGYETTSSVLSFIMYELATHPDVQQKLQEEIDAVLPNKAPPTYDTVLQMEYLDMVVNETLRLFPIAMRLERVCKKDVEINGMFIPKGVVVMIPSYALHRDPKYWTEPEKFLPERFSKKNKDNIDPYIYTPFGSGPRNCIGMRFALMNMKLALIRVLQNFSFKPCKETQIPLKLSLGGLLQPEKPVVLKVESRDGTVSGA
Cytochrome P450 2C19, sequence (P33261 whole entry): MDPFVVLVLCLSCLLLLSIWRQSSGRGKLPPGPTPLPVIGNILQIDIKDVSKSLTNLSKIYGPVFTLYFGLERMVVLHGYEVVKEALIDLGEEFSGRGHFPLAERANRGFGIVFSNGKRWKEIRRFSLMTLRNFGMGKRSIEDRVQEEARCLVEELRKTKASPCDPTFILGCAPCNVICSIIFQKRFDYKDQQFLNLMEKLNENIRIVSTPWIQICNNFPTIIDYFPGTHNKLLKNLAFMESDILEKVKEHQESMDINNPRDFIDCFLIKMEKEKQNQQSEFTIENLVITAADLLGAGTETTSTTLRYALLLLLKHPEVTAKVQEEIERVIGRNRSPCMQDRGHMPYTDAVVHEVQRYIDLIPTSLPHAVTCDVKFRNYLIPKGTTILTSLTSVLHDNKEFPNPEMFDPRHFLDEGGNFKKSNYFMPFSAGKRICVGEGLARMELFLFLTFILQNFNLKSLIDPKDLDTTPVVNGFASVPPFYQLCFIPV
Cytochrome P450 2C9, sequence (P11712 whole entry): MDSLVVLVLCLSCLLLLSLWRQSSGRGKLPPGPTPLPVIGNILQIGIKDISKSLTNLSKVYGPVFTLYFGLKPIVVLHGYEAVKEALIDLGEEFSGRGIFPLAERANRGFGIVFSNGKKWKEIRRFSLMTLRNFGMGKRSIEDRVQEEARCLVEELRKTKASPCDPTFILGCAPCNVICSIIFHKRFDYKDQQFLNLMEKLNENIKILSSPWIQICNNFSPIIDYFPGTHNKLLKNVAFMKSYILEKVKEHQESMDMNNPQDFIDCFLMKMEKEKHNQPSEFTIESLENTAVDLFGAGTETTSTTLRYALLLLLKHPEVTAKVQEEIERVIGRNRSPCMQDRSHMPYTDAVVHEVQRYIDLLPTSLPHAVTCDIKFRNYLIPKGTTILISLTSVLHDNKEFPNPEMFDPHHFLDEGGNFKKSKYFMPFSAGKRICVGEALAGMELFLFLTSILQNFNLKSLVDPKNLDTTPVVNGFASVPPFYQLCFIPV
CYP3A5, sequence (P20815 whole entry): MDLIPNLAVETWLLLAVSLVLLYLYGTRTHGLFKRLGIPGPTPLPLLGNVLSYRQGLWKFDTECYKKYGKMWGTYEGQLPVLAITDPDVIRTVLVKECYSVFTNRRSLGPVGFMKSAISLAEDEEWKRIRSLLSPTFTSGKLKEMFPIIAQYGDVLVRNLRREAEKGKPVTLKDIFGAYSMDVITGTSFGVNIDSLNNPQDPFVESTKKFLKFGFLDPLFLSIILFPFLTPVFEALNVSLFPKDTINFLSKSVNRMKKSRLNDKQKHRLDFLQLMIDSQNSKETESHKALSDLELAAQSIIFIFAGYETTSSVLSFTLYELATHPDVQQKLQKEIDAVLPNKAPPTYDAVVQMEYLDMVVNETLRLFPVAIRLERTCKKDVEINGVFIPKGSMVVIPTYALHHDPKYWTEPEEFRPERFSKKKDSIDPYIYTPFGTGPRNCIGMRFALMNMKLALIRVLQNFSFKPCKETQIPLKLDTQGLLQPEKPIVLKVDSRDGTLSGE

CCC(=O)O[C@]1(C(=O)CCl)[C@@H](C)C[C@H]2[C@@H]3CCC4=CC(=O)C=C[C@]4(C)[C@@]3(F)[C@@H](O)C[C@@]21C [CLOBETASOL PROPIONATE]
inhibition (INH) (Cytochrome P450 3A4 [1]): Not Active | IC90 at 10 min (CYP3A5): 1.8 µM | Activity (ASPC1 [2]): Non-Toxic | Activity (ASPC1 [3]): Non-Toxic | Activity (ASPC1 [4]): Non-Toxic | Activity (Cytochrome P450 3A4 [5]): Active | inhibition (INH) (Cytochrome P450 2C9): Not Active | Activity (Cytochrome P450 3A4 [6]): Active | inhibition (INH) (Cytochrome P450 3A4 [7]): Not Active | Activity (ASPC1 [8]): Non-Toxic | Activity (ASPC1 [9]): Not Active | inhibition (INH) (Cytochrome P450 2C19): Not Active | Activity (ASPC1 [10]): Non-Toxic | Activity (ASPC1 [11]): Non-Toxic
